Laboratory results from ChEMBL document CHEMBL4138314, “Synthesis and Evaluation of N-Phenyl-3-sulfamoyl-benzamide Derivatives as Capsid Assembly Modulators Inhibiting Hepatitis B Virus (HBV)” (J Med Chem, 2018).

Tested on: HBV genotype D
Test: Antiviral activity against HBV genotype D infected in chimeric mouse with humanized liver assessed as log reduction in viral DNA level in serum at 0.03 mg/kg, po qd for 28 days by RT-PCR method
Assay type: functional, hepatitis B virus genotype D
Outline: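 HBV genotype D-infected chimeric mice with humanized liver (human hepatocyte replacement index ≥70%, judged by serum human albumin). Dosing was once daily for 28 days: test article 200 mg/kg s.c., entecavir 0.03 mg/kg oral as positive control, and oral saline as negative control. The read-out was serum HBV DNA (copies/mL), given as mean log change from baseline at day 29.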

C=C1[C@H](CO)[C@@H](O)C[C@@H]1n1cnc2c(=O)[nH]c(N)nc21.O [ENTECAVIR]
log(activity): 3.03
